Measurements from ChEMBL document CHEMBL3244297, “In vitro antiplaque properties of a series of alkyl bis(biguanides)” (1978).

Tests used:
Assay type in all cases: functional
Actinomyces naeslundii [1] = experiment: Antibacterial activity against Actinomyces naeslundii ATCC 12104 assessed as growth inhibition by tube dilution assay
In short: (§1)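 Standard tube dilution assay, modified so that adherent cells were dispersed before cell density was read spectrophotometrically at 540 nm. The value is the minimum inhibitory concentration, given in molar units.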

Streptococcus mutans [2] = experiment: Antibacterial activity against wild type Streptococcus mutans 6715-13 assessed as growth inhibition by tube dilution assay; in short: as §1
Actinomyces naeslundii [3] = experiment: Antiplaque activity against Actinomyces naeslundii ATCC 12104 assessed as growth inhibition of adherent cells on saliva coated bovine tooth slabs
In short: (§2)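 Tooth slabs were treated with the test agents at a series of molar concentrations. The value is the lowest molar concentration (M × 10⁴) that gave >90% inhibition of growth of adherent cells, based on triplicate sets.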

Streptococcus mutans [4] = experiment: Antiplaque activity against wild type Streptococcus mutans 6715-13 assessed as growth inhibition of adherent cells on saliva coated bovine tooth slabs; in short: as §2
Actinomyces viscosus [5] = experiment: Antibacterial activity against Actinomyces viscosus M-100-2000 assessed as growth inhibition by tube dilution assay; in short: as §1
Actinomyces viscosus [6] = experiment: Antiplaque activity against Actinomyces viscosus M-100-2000 assessed as growth inhibition of adherent cells on saliva coated bovine tooth slabs; in short: as §2

Row | SMILES | MIC (Actinomyces naeslundii [1]) [µM] | MIC (Streptococcus mutans [2]) [µM] | MIC>90 (Actinomyces naeslundii [3]) [×10⁻⁴ M] | MIC>90 (Streptococcus mutans [4]) [×10⁻⁴ M] | MIC (Actinomyces viscosus [5]) [µM] | MIC>90 (Actinomyces viscosus [6]) [×10⁻⁴ M]
1 | N=C(NCCCCCCNC(=N)NC(=N)Nc1ccc(Cl)cc1)NC(=N)Nc1ccc(Cl)cc1.O=C(O)[C@H](O)[C@@H](O)[C@H](O)[C@H](O)CO | 10 | 10 | >100 | 10 | 10 | >10
2 | CCCCCC(CC)CNC(=N)NC(=N)NCCCCNC(=N)NC(=N)NCC(CC)CCCCC.Cl (stereo not given) | 10 | 10 | 0.5 | 100 | 10 | 10
3 | CCCCCCCCCNC(=N)NC(=N)NCCCCNC(=N)NC(=N)NCCCCCCCCC.Cl | 10 | 100 | 1 | 70 | 10 | 10
4 | CCCCCCCNC(=N)NC(=N)NCCCCCCNC(=N)NC(=N)NCCCCCCC.Cl | 10 | 10 | 0.5 | 50 | 1 | >10
5 | CCCCCCNC(=N)NC(=N)NCCCCCCCCNC(=N)NC(=N)NCCCCCC.Cl | 10 | 10 | 1 | 3 | 1 | >10
6 | CCCCCCNC(=N)NC(=N)NCCCCCCNC(=N)NC(=N)NCCCCCC.Cl | 10 | 10 | 0.8 | 100 | 1 | 0.8
7 | CCCCC(CC)CNC(=N)NC(=N)NCCCCCCNC(=N)NC(=N)NCC(CC)CCCC.Cl.Cl (stereo not given) [ALEXIDINE DIHYDROCHLORIDE] | 10 | 10 | 5 | >100 | 0.1 | 0.5

Results, then the compound that gave them:

Row | MIC (Actinomyces naeslundii [1]) [µM] | MIC (Streptococcus mutans [2]) [µM] | MIC>90 (Actinomyces naeslundii [3]) [×10⁻⁴ M] | MIC>90 (Streptococcus mutans [4]) [×10⁻⁴ M] | MIC (Actinomyces viscosus [5]) [µM] | MIC>90 (Actinomyces viscosus [6]) [×10⁻⁴ M] | SMILES
8 | 10 | 10 | 0.5 | 8 | 10 | 5 | CCCCCCCCNC(=N)NC(=N)NCCCCCCNC(=N)NC(=N)NCCCCCCCC.Cl
9 | 10 | 10 | 0.5 | >10 | 10 | >10 | CCCCCCCNC(=N)NC(=N)NCCCCCCCCNC(=N)NC(=N)NCCCCCCC.Cl
10 | 10 | 10 | 0.5 | 10 | 10 | >10 | CCCCCCNC(=N)NC(=N)NCCCCCCCCCCNC(=N)NC(=N)NCCCCCC.Cl
